Structures are written as SMILES.

The results in this text go back to ChEMBL document CHEMBL1255227, “Novel pyridylmethylamines as highly selective 5-HT(1A) superagonists” (J Med Chem, 2010).

Test [1] has as its target T1, 5-hydroxytryptamine receptor 1A (Homo sapiens, UniProt P08908).
T1 sequence (P08908 whole entry): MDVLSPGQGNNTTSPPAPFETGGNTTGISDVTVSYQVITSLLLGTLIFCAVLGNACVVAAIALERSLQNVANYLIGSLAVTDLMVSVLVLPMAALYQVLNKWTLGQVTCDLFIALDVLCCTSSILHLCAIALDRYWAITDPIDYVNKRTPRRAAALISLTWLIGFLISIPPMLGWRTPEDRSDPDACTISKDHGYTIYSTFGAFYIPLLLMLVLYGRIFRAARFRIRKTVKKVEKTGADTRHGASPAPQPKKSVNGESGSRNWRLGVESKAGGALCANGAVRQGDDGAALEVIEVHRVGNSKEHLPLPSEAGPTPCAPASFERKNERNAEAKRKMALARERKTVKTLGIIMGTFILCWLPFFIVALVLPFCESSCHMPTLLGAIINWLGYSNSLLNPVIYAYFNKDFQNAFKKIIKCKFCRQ
Put plainly: Intrinsic activity at human 5-HT1A receptor expressed in CHO cells assessed as increase of serotonin-induced [35S]GTPgammaS binding. Type of test: functional, cell-based. Summed up: (§1)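 Membranes from CHO cells stably expressing human 5-HT1A were incubated with 0.1 nM [35S]GTPγS and test compound at eight concentrations (0.01-10000 nM), in hexaduplicate. Values come from a mean curve of four experiments. Emax is expressed relative to the maximal serotonin effect.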
A general note: Binding of GTPγS marks nucleotide exchange on a G protein.

Test [2] is described as follows: Displacement of [3H]WAY-100635 from 5-HT1A receptor in pig cortex membranes. Type of test: cell membranes, Sus scrofa. On the technique in general: Displacement assays read how much labelled ligand stays bound in the presence of the test substance.
The target of test [3] is T2, 5-hydroxytryptamine receptor 1A (Homo sapiens) (UniProt P08908).
T2 sequence (whole entry): T1 sequence (P08908 whole entry)
The experiment in a line: Intrinsic activity at human 5-HT1A receptor expressed in CHO cells assessed as increase of serotonin-induced [35S]GTPgammaS binding relative to serotonin. Type of test: functional, cell-based. In a few lines:
as §1

Another test relates to Mus musculus. Put plainly: Antinociceptive activity against formalin-induced inflammatory pain in mouse assessed as reduction of paw licking at 1 mg/kg, ip. The conditions noted are these: route intraperitoneal. Details: scale not given: the % may be the effect or the level left. Format: functional.
The nature of test [4]: Displacement of [3H]8-OH-DPAT from 5-HT1A receptor in pig cortex membranes. Type of test: cell membranes, Sus scrofa.
The target of test [5] is 5-hydroxytryptamine receptor 2A (Sus scrofa, UniProt P50129). The experiment in a line: Displacement of [3H]Ketanserin from 5-HT2 receptor in pig cortex membranes. Type of test: cell membranes.
Chain of 5-hydroxytryptamine receptor 2A (P50129 whole entry): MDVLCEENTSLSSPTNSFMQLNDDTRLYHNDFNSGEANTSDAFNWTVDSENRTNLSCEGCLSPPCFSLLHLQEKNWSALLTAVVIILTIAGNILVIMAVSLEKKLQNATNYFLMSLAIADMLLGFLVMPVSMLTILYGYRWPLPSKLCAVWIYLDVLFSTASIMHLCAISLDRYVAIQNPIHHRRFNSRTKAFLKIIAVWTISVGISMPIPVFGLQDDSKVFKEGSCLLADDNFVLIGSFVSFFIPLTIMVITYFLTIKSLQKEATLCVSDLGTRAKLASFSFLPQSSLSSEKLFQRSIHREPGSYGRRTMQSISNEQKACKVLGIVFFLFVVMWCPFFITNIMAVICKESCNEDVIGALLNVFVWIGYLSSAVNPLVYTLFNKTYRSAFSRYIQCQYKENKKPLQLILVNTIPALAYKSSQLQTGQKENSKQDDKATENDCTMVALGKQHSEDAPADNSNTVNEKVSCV
Test [6] concerns the target T3, D(2) dopamine receptor (Homo sapiens, UniProt P14416). Put plainly: Displacement of [3H]Spiperone from human dopamine D2 long receptor. Summed up:
(§2)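 Membranes from CHO cells stably expressing the human receptor, at 5-20 μg protein/assay tube, were competed against [3H]spiperone at 0.1-0.4 nM final. […] IC50 came from sigmoid nonlinear regression.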

The target of test [7] is T3, D(2) dopamine receptor. Put plainly: Displacement of [3H]Spiperone from human dopamine D2 short receptor. Summed up: as §2
The target in the next test is D(3) dopamine receptor (Homo sapiens, UniProt P35462). Put plainly: Displacement of [3H]Spiperone from human dopamine D3 receptor. Summed up:
as §2

The next test deals with T4, D(4) dopamine receptor (Homo sapiens, UniProt P21917).
T4 sequence (P21917 whole entry): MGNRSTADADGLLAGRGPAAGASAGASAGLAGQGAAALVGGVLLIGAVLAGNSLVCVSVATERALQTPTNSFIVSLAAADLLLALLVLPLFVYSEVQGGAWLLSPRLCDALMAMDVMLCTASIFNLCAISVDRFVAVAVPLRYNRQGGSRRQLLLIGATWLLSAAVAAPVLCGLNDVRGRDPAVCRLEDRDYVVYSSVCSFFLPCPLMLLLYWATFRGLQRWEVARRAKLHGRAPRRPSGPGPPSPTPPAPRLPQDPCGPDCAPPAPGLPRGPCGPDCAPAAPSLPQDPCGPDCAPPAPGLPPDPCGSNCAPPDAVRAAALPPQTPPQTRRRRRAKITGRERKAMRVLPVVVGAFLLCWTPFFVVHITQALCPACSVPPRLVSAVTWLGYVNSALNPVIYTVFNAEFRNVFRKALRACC
The experiment in a line: Displacement of [3H]Spiperone from human dopamine D4.4 receptor. In a few lines: as §2

A short description of test [8]: Displacement of [3H]Prazosin from adrenergic alpha1 receptor in pig cortex membranes. Type of test: cell membranes, Sus scrofa.
A further test has as its target D(1A) dopamine receptor (Sus scrofa, UniProt P50130). The experiment in a line: Displacement of [3H]SCH23390 from dopamine D1 receptor in pig striatal membranes.
Test [9] can be described thus: Displacement of [3H]RX821002 from adrenergic alpha2 receptor in pig cortex membranes.

Chain of D(3) dopamine receptor (P35462 whole entry): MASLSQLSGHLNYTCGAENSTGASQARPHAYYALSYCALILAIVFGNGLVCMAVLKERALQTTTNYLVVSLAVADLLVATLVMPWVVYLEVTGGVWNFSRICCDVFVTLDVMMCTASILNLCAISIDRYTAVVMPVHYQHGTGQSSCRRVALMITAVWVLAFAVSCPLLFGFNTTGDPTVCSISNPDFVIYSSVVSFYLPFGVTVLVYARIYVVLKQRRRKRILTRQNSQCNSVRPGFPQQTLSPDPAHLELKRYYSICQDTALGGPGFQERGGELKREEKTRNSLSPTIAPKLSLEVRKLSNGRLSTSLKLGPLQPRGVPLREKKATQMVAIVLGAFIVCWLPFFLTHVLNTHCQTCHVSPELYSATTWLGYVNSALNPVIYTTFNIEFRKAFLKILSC
Chain of D(1A) dopamine receptor (P50130 whole entry): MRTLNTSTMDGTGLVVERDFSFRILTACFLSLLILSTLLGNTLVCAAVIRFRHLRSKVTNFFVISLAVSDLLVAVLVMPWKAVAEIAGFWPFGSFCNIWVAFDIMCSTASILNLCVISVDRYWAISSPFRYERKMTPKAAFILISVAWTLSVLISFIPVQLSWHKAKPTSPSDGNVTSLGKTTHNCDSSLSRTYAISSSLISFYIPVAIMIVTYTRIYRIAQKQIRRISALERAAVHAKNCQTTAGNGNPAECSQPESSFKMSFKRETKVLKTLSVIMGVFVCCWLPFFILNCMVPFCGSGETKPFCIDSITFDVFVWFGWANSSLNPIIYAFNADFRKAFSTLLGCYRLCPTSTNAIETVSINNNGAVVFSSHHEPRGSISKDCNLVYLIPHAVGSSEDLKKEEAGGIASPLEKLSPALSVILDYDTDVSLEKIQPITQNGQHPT
T3 sequence (P14416 whole entry): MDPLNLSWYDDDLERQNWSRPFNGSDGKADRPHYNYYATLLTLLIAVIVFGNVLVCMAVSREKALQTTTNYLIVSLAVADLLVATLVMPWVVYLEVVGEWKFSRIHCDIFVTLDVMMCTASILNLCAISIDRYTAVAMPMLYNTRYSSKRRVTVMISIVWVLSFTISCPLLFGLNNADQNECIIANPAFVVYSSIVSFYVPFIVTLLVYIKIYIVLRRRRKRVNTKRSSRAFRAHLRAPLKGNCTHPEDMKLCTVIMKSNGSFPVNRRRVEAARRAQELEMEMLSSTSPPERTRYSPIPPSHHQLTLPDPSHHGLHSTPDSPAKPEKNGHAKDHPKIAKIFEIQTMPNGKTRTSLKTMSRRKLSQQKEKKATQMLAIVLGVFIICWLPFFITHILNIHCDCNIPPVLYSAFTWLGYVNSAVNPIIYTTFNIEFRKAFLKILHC

One may read the EC50 as the concentration at which the effect is half-maximal. In general, Ki refers to a measure of affinity in units of concentration, obtained from inhibition or displacement. One may read the Emax as the size of the effect at its maximum, as opposed to the concentration needed. As to `Cc1ccc(CNCC2(F)CCN(C(=O)c3cccs3)CC2)nc1`, in test [1], the EC50 is 18 nM. The same compound returned a Ki in [2] of 27 nM. In addition, the Emax in [3] was determined as 91%. Moreover, the Activity in the test on Mus musculus came out at 45%.
As for `Cc1ccc(CNCC2(F)CCN(C(=O)c3ccco3)CC2)nc1`, the half-maximal effective concentration (EC50) in [1] turned out to be 15 nM. In [2], this compound yielded a Ki of 62 nM. In addition, the Emax in test [3] was 81%. The Activity in the test on Mus musculus is listed as 35%.
With `Cc1ccc(CNCC2(F)CCN(C(=O)c3csc4ccccc34)CC2)nc1`, in test [1], the EC50 was 10 nM. Also, the inhibition constant Ki amounted to 2.7 nM in [2]; 0.86 nM in test [4]; 22000 nM in test [5]; 20000 nM on D(2) dopamine receptor [6]; 54000 nM at D(2) dopamine receptor [7]; 8700 nM at D(3) dopamine receptor. Besides, the Ki turned out to be 460 nM at D(4) dopamine receptor, 2000 nM in [8], 45000 nM at D(1A) dopamine receptor and 1700 nM in test [9]. Moreover, in test [3], the maximal effect (Emax) was determined as 124%.
Regarding `Cc1ccc(CNCC2(F)CCN(C(=O)c3ccc(F)c(Cl)c3)CC2)nc1` [BEFIRADOL], the inhibition constant Ki worked out at 1.1 nM in test [2]; 0.33 nM in test [4]; 23000 nM in [5]; 15000 nM on D(2) dopamine receptor [6]; 46000 nM on D(2) dopamine receptor [7]; 10000 nM on D(3) dopamine receptor. Further, the Ki at D(4) dopamine receptor came to 2000 nM; in test [8], 4500 nM; on D(1A) dopamine receptor it was 26000 nM; in test [9], 3700 nM.
With `Cc1ccc(CNCC2(F)CCN(C(=O)c3cc(Br)cs3)CC2)nc1`, the concentration giving a half-maximal response (EC50) in test [1] amounted to 17 nM. The inhibitory constant (Ki) turned out to be 6.2 nM in test [2]; 1.8 nM in [4]; 18000 nM in test [5]; 73000 nM on D(2) dopamine receptor [6]; 100000 nM on D(2) dopamine receptor [7]; 19000 nM at D(3) dopamine receptor. Moreover, the inhibition constant Ki stood at 2000 nM at D(4) dopamine receptor, 2300 nM in [8], 34000 nM at D(1A) dopamine receptor and 3500 nM in test [9]. Further, the maximal response (Emax) in test [3] was found to be 116%.
As to `Cc1ccc(CNCC2(F)CCN(C(=O)c3coc4ccccc34)CC2)nc1`, the 50% effective concentration (EC50) in test [1] stood at 16 nM. The inhibitory constant (Ki) in test [2] turned out to be 4.2 nM; in test [4], 1.1 nM; in test [5], 53000 nM; at D(2) dopamine receptor [6], 27000 nM; on D(2) dopamine receptor [7], 28000 nM; at D(3) dopamine receptor, 12000 nM. For the same compound, the Ki was determined as 590 nM at D(4) dopamine receptor, 2800 nM in test [8], 48000 nM at D(1A) dopamine receptor and 2800 nM in test [9]. Also, the maximum response (Emax) in test [3] is 101%.
In the case of `Cc1ccc(CNCC2(F)CCN(C(=O)C34CC5CC(CC(O)(C5)C3)C4)CC2)nc1`, the EC50 in test [1] was found to be 600 nM. The compound further showed an inhibition constant Ki in [2] of 1300 nM. In addition, in test [3], the Emax came to 90%.
As to `Cc1ccc(CNCC2(F)CCN(C(=O)c3sc(Br)c4c3OCCO4)CC2)nc1`, in test [1], the EC50 was found to be 63 nM. For the same compound, in test [2], the inhibitory constant (Ki) was found to be 32 nM. The maximal effect (Emax) in [3] was 102%.
In the case of `Cc1ccc(CNCC2(F)CCN(C(=O)C34CC5CC(CC(C5)C3)C4)CC2)nc1`, the half-maximal effective concentration (EC50) in test [1] was determined as 11 nM. In test [2], this compound displayed an inhibitory constant (Ki) of 17 nM. Besides, in test [3], the Emax came out at 98%.
In the case of `Cc1ccc(CNCC2(O)CC3CCC(C2)N3C(=O)c2ccsc2)nc1` (stereo unspecified), the EC50 in test [1] came to 32 nM. Besides, the affinity in [2], expressed as Ki, was 43 nM. Moreover, in test [3], the Emax was found to be 101%.
In the case of `Cc1ccc(CNCC2(F)CCN(C(=O)c3cc4ccccc4s3)CC2)nc1`, the EC50 in test [1] was 240 nM. Moreover, the affinity in test [2] corresponds to a Ki of 190 nM. Also, the Emax in [3] stood at 116%.
`Cc1ccc(CNCC2(F)CCN(C(=O)c3ccccc3)CC2)nc1`: the EC50 in test [1] was 13 nM. This compound had an inhibition constant Ki in test [2] of 15 nM. The Emax in [3] is 96%.
Turning to `Cc1ccc(CNCC2(F)CCN(C(=O)c3sc4sccc4c3Cl)CC2)nc1`, the 50% effective concentration (EC50) in test [1] amounted to 59 nM. For the same compound, affinity in test [2] was put at a Ki of 25 nM. Also, in [3], the Emax worked out at 97%.
Regarding `Cc1ccc(CNCC2(F)CCN(C(=O)c3sccc3Cl)CC2)nc1`, in test [1], the EC50 turned out to be 30 nM. The compound also had an inhibition constant Ki in test [2] of 25 nM. Moreover, the Emax in test [3] was determined as 99%.
In the case of `Cc1ccc(CNCC2(F)CCN(C(=O)c3cc4ccccn4n3)CC2)nc1`, the EC50 in [1] worked out at 93 nM. The inhibitory constant (Ki) in test [2] is 180 nM. For the same compound, the Emax in test [3] was 80%.
